Data reported in ChEMBL document CHEMBL3351992, “Modular assembly of purine-like bisphosphonates as inhibitors of HIV-1 reverse transcriptase” (J Med Chem, 2014).
Values belong to the compound of their own block, whether it stands above or below them. Active and inactive are the calls of the source. The calls are words filed in the database; no cut-off is given here.

How the values were obtained:
[1] = target: Human immunodeficiency virus type 1 reverse transcriptase (Human immunodeficiency virus 1, UniProt Q72547); experiment: Inhibition of wild type HIV1 reverse transcriptase assessed as inhibition of DNA primer extension using [8-3H(N)]-dATP by scintillation proximity assay
Outline: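 Biotinylated PPT80 DNA template annealed to DNA PPT primer (50 nM hybrid), preincubated 5 min at 37 °C with inhibitor in 50 mM Tris pH 7.8, 50 mM NaCl, 6 mM MgCl2, 4 μM dCTP/dGTP/dTTP, 0.5 μM [8-3H]-dATP. Purified RT added and reaction run 5 min. Quenched with EDTA plus streptavidin SPA beads. Beads counted after ~8 h settling. Ten-point 3-fold dilutions from 100 μM to 10 nM, DMSO ≤5%. Activity taken relative to uninhibited controls. IC50 from variable-slope sigmoidal fit; triplicate determinations.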

[2] = target: T1, Farnesyl pyrophosphate synthase (Homo sapiens) (UniProt P14324); experiment: Inhibition of human FPPS at 50 uM
T1 sequence (whole entry): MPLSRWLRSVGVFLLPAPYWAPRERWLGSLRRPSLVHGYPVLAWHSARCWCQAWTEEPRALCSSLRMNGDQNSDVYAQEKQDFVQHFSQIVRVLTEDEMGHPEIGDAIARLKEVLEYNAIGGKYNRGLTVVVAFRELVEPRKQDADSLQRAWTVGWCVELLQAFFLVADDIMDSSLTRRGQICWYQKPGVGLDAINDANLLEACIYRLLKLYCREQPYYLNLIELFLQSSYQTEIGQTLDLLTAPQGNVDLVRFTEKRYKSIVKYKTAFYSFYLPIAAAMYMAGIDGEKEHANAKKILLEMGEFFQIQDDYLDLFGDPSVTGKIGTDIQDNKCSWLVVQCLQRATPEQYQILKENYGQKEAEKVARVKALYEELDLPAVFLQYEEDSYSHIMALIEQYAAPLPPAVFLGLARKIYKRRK

[3] = target: T2, Geranylgeranyl pyrophosphate synthase (Homo sapiens) (UniProt O95749); experiment: Inhibition of human GGPPS at 50 uM
T2 sequence (whole entry): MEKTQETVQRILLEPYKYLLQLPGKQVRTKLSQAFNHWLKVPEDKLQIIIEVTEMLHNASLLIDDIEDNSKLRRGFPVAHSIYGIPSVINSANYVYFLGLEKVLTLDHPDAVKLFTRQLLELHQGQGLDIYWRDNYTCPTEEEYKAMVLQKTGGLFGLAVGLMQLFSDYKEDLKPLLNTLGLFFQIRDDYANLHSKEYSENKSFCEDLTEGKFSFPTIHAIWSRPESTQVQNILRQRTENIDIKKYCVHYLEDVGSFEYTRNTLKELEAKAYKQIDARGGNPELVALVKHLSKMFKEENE

[4] = target: Human immunodeficiency virus type 1 reverse transcriptase (Human immunodeficiency virus 1, UniProt Q72547, K65R); experiment: Inhibition of wild type HIV1 reverse transcriptase K65R mutant assessed as inhibition of DNA primer extension using [8-3H(N)]-dATP by scintillation proximity assay
Outline: (§1)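 50 nM biotinylated PPT80 template/PPT primer and inhibitor (10-step 3-fold series, 100 μM–10 nM final, DMSO ≤5%) were preincubated 5 min at 37 °C. Buffer: 50 mM Tris pH 7.8, 50 mM NaCl, 6 mM MgCl2, 4 μM dCTP/dGTP/dTTP, 0.5 μM [3H]dATP. RT started the 5-min reaction, stopped with EDTA/streptavidin SPA beads. Counts were normalized to uninhibited controls; IC50 from variable-slope sigmoid fit.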

[5] = target: Human immunodeficiency virus type 1 reverse transcriptase (Human immunodeficiency virus 1, UniProt Q72547, M184V); experiment: Inhibition of wild type HIV1 reverse transcriptase M184V mutant assessed as inhibition of DNA primer extension using [8-3H(N)]-dATP by scintillation proximity assay; outline: as §1
[6] = tested on: Human immunodeficiency virus type 1 reverse transcriptase (Human immunodeficiency virus 1), Q72547 [K65R]; experiment: Inhibition of wild type HIV1 reverse transcriptase K65R mutant assessed as inhibition of DNA primer extension using [8-3H(N)]-dATP by scintillation proximity assay relative to wild type
[7] = tested on: Human immunodeficiency virus type 1 reverse transcriptase (Human immunodeficiency virus 1), Q72547 [M184V]; experiment: Inhibition of wild type HIV1 reverse transcriptase M184V mutant assessed as inhibition of DNA primer extension using [8-3H(N)]-dATP by scintillation proximity assay relative to wild type
[8] = target: T2, Geranylgeranyl pyrophosphate synthase (Homo sapiens); experiment: Inhibition of human GGPPS at 10 uM
[9] = target: T1, Farnesyl pyrophosphate synthase (Homo sapiens); experiment: Inhibition of human FPPS at 10 uM

SMILES: CSc1nc2ncnc(NC(P(=O)(O)O)P(=O)(O)O)c2cc1-c1ccc(OC(C)C)cc1
IC50 [1]: 1.8 µM | inhibition [2]: < 10% | inhibition [3]: < 10% | IC50 [4]: 1.8 µM | IC50 [5]: 1.4 µM | Ratio IC50 [6]: 2.1 | Ratio IC50 [7]: 1.6

SMILES: CSc1nc2ncnc(NCC(P(=O)(O)O)P(=O)(O)O)c2cc1-c1ccccc1
IC50 [1]: 1.1 µM | inhibition [8]: inactive | inhibition [9]: 75% | IC50 [4]: 5.2 µM | IC50 [5]: 0.6 µM | Ratio IC50 [6]: 3.4 | Ratio IC50 [7]: 0.4

SMILES: CSc1ccc2c(NC(P(=O)(O)O)P(=O)(O)O)ncnc2n1
IC50 [1]: > 50 µM

SMILES: O=C(O)C(=NNc1ccc(Cl)cc1)C(=O)O
IC50 [1]: 1.5 µM

SMILES: O=P(O)(O)C(CNc1ncnc2ncc(-c3ccsc3)cc12)P(=O)(O)O
IC50 [1]: 9 µM

SMILES: COc1cccc(-c2cc3c(NCC(P(=O)(O)O)P(=O)(O)O)ncnc3nc2SC)c1
IC50 [1]: 2.4 µM | inhibition [8]: inactive | inhibition [9]: 75% | IC50 [4]: 3.3 µM | IC50 [5]: 4.2 µM | Ratio IC50 [6]: 2.1 | Ratio IC50 [7]: 2.7

Further lines, results first:

IC50 [1]: 20 µM
SMILES: COc1cccc(-c2cnc3ncnc(NCC(P(=O)(O)O)P(=O)(O)O)c3c2)c1

IC50 [1]: 10 µM
SMILES: CC(C)Oc1ccc(-c2cnc3ncnc(NC(P(=O)(O)O)P(=O)(O)O)c3c2)cc1

IC50 [1]: 7.1 µM
SMILES: CSc1nc2ncnc(NCC(P(=O)(O)O)P(=O)(O)O)c2cc1-c1ccc(OC(C)C)cc1

IC50 [1]: > 50 µM
SMILES: O=P(O)(O)C(Nc1ncnc2ncccc12)P(=O)(O)O

IC50 [1]: > 50 µM
SMILES: O=P(O)(O)C(CNc1ncnc2ncccc12)P(=O)(O)O

IC50 [1]: 8.3 µM
SMILES: CSc1nc2ncnc(NCC(P(=O)(O)O)P(=O)(O)O)c2cc1-c1ccsc1

IC50 [1]: 10.4 µM
SMILES: O=P(O)(O)C(Nc1ncnc2nc(-c3cccs3)ccc12)P(=O)(O)O
